ChEMBL document CHEMBL1136726, “Synthesis and characterization of iodine-123 labeled 2beta-carbomethoxy-3beta-(4'-((Z)-2-iodoethenyl)phenyl)nortropane. A ligand for in vivo imaging of serotonin transporters by single-photon-emission tomography” (J Med Chem, 2003)

Key:
[1] = system: Rattus norvegicus; test: Distribution of radioactivity in rat brain region frontal cortex 60 min after intravenous administration of iodine labeled compound in absence of blocker in study 2; type: ADME, organism-based; details: in vivo, 1 h
Procedure, shortened: (§1)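 Male Sprague–Dawley rats (250–300 g), ketamine-anesthetized. Blocker (2 mg/kg) or none was given iv 15 min before tail-vein radioligand (10 µCi in 0.2 mL 10% EtOH/saline). Rats were killed at 60 min with im pentobarbital. Brain regions were dissected, weighed and gamma-counted. % dose/g was taken from decay-corrected, background-subtracted counts versus the injected dose.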

[2] = system: Rattus norvegicus; test: Ratio of distribution of radioactivity in rat brain region pons and cerebellum 60 min after intravenous administration of iodine labeled compound in presence of fluvoxamine blocker in study 1; type: ADME, organism-based; details: in vivo, 1 h
[3] = system: Rattus norvegicus; test: Distribution of radioactivity in rat blood 120 min after intravenous administration of iodine labeled compound; type: ADME, organism-based; details: in vivo, 2 h
Procedure, shortened: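 Male Sprague–Dawley rats (225–300 g) under ketamine received 10 µCi radioligand in 0.2 mL 10% EtOH/0.9% NaCl via tail vein, then a saline flush. Killed by cardiac excision at set times. Organs were excised, weighed and gamma-counted. % dose/g was taken against diluted injectate. Mean ± SE and range, n=4 (5 min) or 5 (30–120 min).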

[4] = system: Rattus norvegicus; test: Distribution of radioactivity in rat heart 5 min after intravenous administration of iodine labeled compound; type: ADME, organism-based; details: in vivo
Procedure, shortened: (§2)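 Tail-vein injection of [123I]ZIENT (10 μCi in 0.2 mL 10% EtOH/0.9% NaCl, then 0.4 mL saline flush) into ketamine-anaesthetised male Sprague–Dawley rats (225–300 g). Animals were killed by cardiac excision at set times. Organs were excised, rinsed, blotted, weighed and gamma-counted. % dose/g was calculated against diluted aliquots of injectate. Mean ± SE, n=4–5.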

[5] = system: Rattus norvegicus; test: Distribution of radioactivity in rat brain region striatum 60 min after intravenous administration of iodine labeled compound in presence of RTI-113 blocker in study 1; type: ADME, organism-based; details: in vivo, 1 h
Procedure, shortened: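 Male Sprague–Dawley rats (250–300 g), ketamine-anaesthetised, received [123I]ZIENT (10 μCi) in 0.2 mL 10% ethanol/0.9% NaCl via the tail vein. […] Rats were killed at 60 min with pentobarbital, brain regions dissected and gamma-counted. Values are % dose/g from decay-corrected, background-subtracted counts against the diluted injected dose.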

[6] = system: Rattus norvegicus; test: Distribution of radioactivity in rat brain cerebellum 60 min after intravenous administration of iodine labeled compound; type: ADME, organism-based; details: in vivo, 1 h
Procedure, shortened: (§3)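 Male Sprague–Dawley rats (225–300 g) under ketamine received 10 µCi radioligand iv (tail vein) in 10% EtOH/saline. Hypothalamus, prefrontal cortex, striatum, pons and cerebellum were dissected, weighed and gamma-counted. % injected dose/g was taken from decay-corrected counts versus diluted dose. Mean ± SE and range, n=5 (5, 30 min) or 4 (60, 120 min).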

[7] = system: Rattus norvegicus; test: Distribution of radioactivity in rat muscle tissue 5 min after intravenous administration of iodine labeled compound; type: ADME, organism-based; details: in vivo; procedure, shortened: as §2
[8] = system: Rattus norvegicus; test: Distribution of radioactivity in rat muscle tissue 60 min after intravenous administration of iodine labeled compound; type: ADME, organism-based; details: in vivo, 1 h; procedure, shortened: as §2
[9] = system: Rattus norvegicus; test: Distribution of radioactivity in rat brain region hypothalamus 60 min after intravenous administration of iodine labeled compound in presence of reboxetine blocker in study 2; type: ADME, organism-based; details: in vivo, 1 h; procedure, shortened: as §1
[10] = target: Sodium-dependent serotonin transporter (Homo sapiens, UniProt P31645); test: In vitro competitive binding versus [3H]citalopram in murine kidney cells transfected with cDNA for human serotonin transporter (SERT); type: cell-based
Sequence of Sodium-dependent serotonin transporter (P31645 whole entry): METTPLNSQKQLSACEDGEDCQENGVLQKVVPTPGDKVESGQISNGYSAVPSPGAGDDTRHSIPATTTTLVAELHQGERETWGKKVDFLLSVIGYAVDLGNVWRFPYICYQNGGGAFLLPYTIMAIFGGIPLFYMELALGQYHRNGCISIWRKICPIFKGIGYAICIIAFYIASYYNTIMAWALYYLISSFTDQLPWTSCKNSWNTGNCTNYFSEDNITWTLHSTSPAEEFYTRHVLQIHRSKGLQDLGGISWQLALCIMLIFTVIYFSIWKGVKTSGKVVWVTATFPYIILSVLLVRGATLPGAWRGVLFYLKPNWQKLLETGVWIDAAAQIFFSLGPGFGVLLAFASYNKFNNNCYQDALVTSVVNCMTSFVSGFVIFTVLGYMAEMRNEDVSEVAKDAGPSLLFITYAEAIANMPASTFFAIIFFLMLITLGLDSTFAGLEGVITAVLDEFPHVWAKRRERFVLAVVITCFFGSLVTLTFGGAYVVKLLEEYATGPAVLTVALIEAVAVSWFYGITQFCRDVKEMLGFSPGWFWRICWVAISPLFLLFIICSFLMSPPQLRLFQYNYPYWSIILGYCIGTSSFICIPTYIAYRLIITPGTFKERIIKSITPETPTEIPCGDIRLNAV

[11] = system: Rattus norvegicus; test: Distribution of radioactivity in rat brain region cerebellum 60 min after intravenous administration of iodine labeled compound in presence of reboxetine blocker in study 2; type: ADME, organism-based; details: in vivo, 1 h; procedure, shortened: as §1
[12] = system: Rattus norvegicus; test: Distribution of radioactivity in rat brain region pons 60 min after intravenous administration of iodine labeled compound in presence of fluvoxamine blocker in study 1; type: ADME, organism-based; details: in vivo, 1 h; procedure, shortened: as §1
[13] = system: Rattus norvegicus; test: Distribution of radioactivity in rat brain pons 5 min after intravenous administration of iodine labeled compound; type: ADME, organism-based; details: in vivo; procedure, shortened: as §3
[14] = system: Rattus norvegicus; test: Ratio of distribution of radioactivity in rat brain region striatum and cerebellum 60 min after intravenous administration of iodine labeled compound in absence of blocker in study 1; type: ADME, organism-based; details: in vivo, 1 h
[15] = system: Rattus norvegicus; test: Distribution of radioactivity in rat brain region prefrontal cortex 60 min after intravenous administration of iodine labeled compound in presence of reboxetine blocker in study 2; type: ADME, organism-based; details: in vivo, 1 h; procedure, shortened: as §1
[16] = system: Rattus norvegicus; test: Ratio of distribution of radioactivity in rat brain striatum and cerebellum 5 min after intravenous administration of iodine labeled compound; type: ADME, organism-based; details: in vivo
Procedure, shortened: (§4)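 Male Sprague–Dawley rats (225–300 g), ketamine anesthesia, injected via tail vein with [123I]ZIENT (10 μCi in 0.2 mL 10% EtOH/0.9% NaCl, 0.4 mL saline flush). Killed at 5, 30, 60 or 120 min. Striatum and cerebellum dissected, weighed, γ-counted. Decay-corrected %injected dose/g taken against diluted injectate. Ratio is striatum over cerebellum. Four or five rats per time point, mean ± standard error.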

[17] = system: Rattus norvegicus; test: Distribution of radioactivity in rat brain region pons 60 min after intravenous administration of iodine labeled compound in absence of blocker in study 1; type: ADME, organism-based; details: in vivo, 1 h; procedure, shortened: as §1
[18] = system: Rattus norvegicus; test: Distribution of radioactivity in rat brain region hypothalamus 60 min after intravenous administration of iodine labeled compound in presence of fluvoxamine blocker in study 1; type: ADME, organism-based; details: in vivo, 1 h; procedure, shortened: as §1
[19] = system: Rattus norvegicus; test: Distribution of radioactivity in rat brain 120 min after intravenous administration of iodine labeled compound; type: ADME, organism-based; details: in vivo, 2 h
[20] = system: Rattus norvegicus; test: Ratio of distribution of radioactivity in rat brain region prefrontal cortex and cerebellum 60 min after intravenous administration of iodine labeled compound in presence of reboxetine blocker in study 2; type: ADME, organism-based; details: in vivo, 1 h
[21] = system: Rattus norvegicus; test: Distribution of radioactivity in rat testis 120 min after intravenous administration of iodine labeled compound; type: ADME, organism-based; details: in vivo, 2 h; procedure, shortened: as §2
[22] = system: Rattus norvegicus; test: Ratio of distribution of radioactivity in rat brain prefrontal cortex and cerebellum 60 min after intravenous administration of iodine labeled compound; type: ADME, organism-based; details: in vivo, 1 h
Procedure, shortened: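 Male Sprague–Dawley rats (225–300 g) under ketamine anaesthesia were given [123I]ZIENT (10 μCi) in 0.2 mL 10% EtOH/0.9% NaCl into the tail vein, with a saline flush. Hypothalamus, prefrontal cortex, striatum, pons and cerebellum were dissected and gamma-counted. % injected dose/g came from decay-corrected counts against the diluted injected dose, and region/cerebellum ratios were taken from these. Mean ± SE, n=4–5.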

[23] = system: Rattus norvegicus; test: Distribution of radioactivity in rat liver 5 min after intravenous administration of iodine labeled compound; type: ADME, organism-based; details: in vivo; procedure, shortened: as §2
[24] = system: Rattus norvegicus; test: Distribution of radioactivity in rat spleen 120 min after intravenous administration of iodine labeled compound; type: ADME, organism-based; details: in vivo, 2 h; procedure, shortened: as §2
[25] = system: Rattus norvegicus; test: Distribution of radioactivity in rat brain prefrontal cortex 30 min after intravenous administration of iodine labeled compound; type: ADME, organism-based; details: in vivo, 0.5 h; procedure, shortened: as §3
[26] = system: Rattus norvegicus; test: Distribution of radioactivity in rat lung 30 min after intravenous administration of iodine labeled compound; type: ADME, organism-based; details: in vivo, 0.5 h; procedure, shortened: as §2
[27] = system: Rattus norvegicus; test: Distribution of radioactivity in rat kidney 120 min after intravenous administration of iodine labeled compound; type: ADME, organism-based; details: in vivo, 2 h; procedure, shortened: as §2
[28] = system: Rattus norvegicus; test: Distribution of radioactivity in rat muscle tissue 30 min after intravenous administration of iodine labeled compound; type: ADME, organism-based; details: in vivo, 0.5 h; procedure, shortened: as §2
[29] = system: Rattus norvegicus; test: Distribution of radioactivity in rat spleen 30 min after intravenous administration of iodine labeled compound; type: ADME, organism-based; details: in vivo, 0.5 h; procedure, shortened: as §2
[30] = system: Rattus norvegicus; test: Ratio of distribution of radioactivity in rat brain region hypothalamus and cerebellum 60 min after intravenous administration of iodine labeled compound in presence of fluvoxamine blocker in study 1; type: ADME, organism-based; details: in vivo, 1 h
[31] = system: Rattus norvegicus; test: Distribution of radioactivity in rat brain region pons 60 min after intravenous administration of iodine labeled compound in presence of reboxetine blocker in study 2; type: ADME, organism-based; details: in vivo, 1 h; procedure, shortened: as §1
[32] = system: Rattus norvegicus; test: Ratio of distribution of radioactivity in rat brain striatum and cerebellum 30 min after intravenous administration of iodine labeled compound; type: ADME, organism-based; details: in vivo, 0.5 h; procedure, shortened: as §4

In the case of COC(=O)[C@@H]1C2CCC(C[C@@H]1c1ccc(/C=C\I)cc1)N2 (some centres not stated), the “Distribution (dose/g)” value [1] is reported as 0.59%, the “Distribution (dose/g)” value [2] is reported as 1.47% and the “Distribution (dose/g)” value [3] is reported as 0.31%. The “Distribution (dose/g)” value [4] was 0.81%, the “Distribution (dose/g)” value [5] was 0.64% and the “Distribution (dose/g)” value [6] was 0.25%. For the same molecule, the “Distribution (dose/g)” value [7] was 0.23%, the “Distribution (dose/g)” value [8] was 0.2% and the “Distribution (dose/g)” value [9] was 0.65%. The Ki [10] was 50 pM, the “Distribution (dose/g)” value [11] was 0.23% and the “Distribution (dose/g)” value [12] was 0.25%. For the same molecule, the “Distribution (dose/g)” value [13] was 0.59%, the “Distribution (dose/g)” value [14] was 3.17% and the “Distribution (dose/g)” value [15] was 0.69%. For the same molecule, the “Distribution (dose/g)” value [16] was 1.21%, the “Distribution (dose/g)” value [17] was 0.62% and the “Distribution (dose/g)” value [18] was 0.31%. The “Distribution (dose/g)” value [19] was 0.39%, the “Distribution (dose/g)” value [20] was 3.07% and the “Distribution (dose/g)” value [21] was 0.31%. The “Distribution (dose/g)” value [22] was 3.28%, the “Distribution (dose/g)” value [23] was 0.38% and the “Distribution (dose/g)” value [24] was 0.43%. For the same molecule, the “Distribution (dose/g)” value [25] was 0.82%, the “Distribution (dose/g)” value [26] was 1.59% and the “Distribution (dose/g)” value [27] was 0.31%. For the same molecule, the “Distribution (dose/g)” value [28] was 0.23%, the “Distribution (dose/g)” value [29] was 0.81% and the “Distribution (dose/g)” value [30] was 1.82%. For the same molecule, the “Distribution (dose/g)” value [31] was 0.53% and the “Distribution (dose/g)” value [32] was 2.25%.
